Results as given in ChEMBL document CHEMBL4041542, “Synthesis and biological characterisation of ester and amide derivatives of fusidic acid as antiplasmodial agents” (Bioorg Med Chem Lett, 2017).

Legend:
Plasmodium falciparum [1] = experiment: Potency index, ratio of fusidic acid IC50 to compound IC50 for chloroquine-sensitive Plasmodium falciparum NF54; type: functional
Outline: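 Chloroquine-sensitive P. falciparum NF54 was tested with the lactate dehydrogenase assay, using chloroquine and artesunate as reference drugs. The index is fusidic acid's IC50 divided by the compound's IC50, both against NF54.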

Plasmodium falciparum [2] = experiment: Potency index, ratio of fusidic acid IC50 to compound IC50 for chloroquine-resistant Plasmodium falciparum K1; type: functional
[3] = Selectivity index, ratio of IC50 for CHO cells to IC50 for chloroquine-sensitive Plasmodium falciparum NF54; type: toxicity; settings: hamster, read-out: Ratio IC50
Outline: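 IC50 against Chinese hamster ovary cells (cytotoxicity) was divided by IC50 against P. falciparum NF54. NF54 IC50 came from the lactate dehydrogenase assay, with chloroquine and artesunate as references.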

Plasmodium falciparum [4] = experiment: Antiplasmodial activity against chloroquine-sensitive Plasmodium falciparum NF54 by LDH assay; type: functional
Outline: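 In vitro test on the chloroquine-sensitive NF54 strain of P. falciparum, read out by the lactate dehydrogenase assay. Reported as IC50. Chloroquine and artesunate were included as reference drugs in all experiments.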

Plasmodium falciparum [5] = experiment: Antiplasmodial activity against chloroquine-resistant Plasmodium falciparum K1 by [3H]hypoxanthine incorporation assay; type: functional
Outline: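 Multidrug-resistant K1 strain of P. falciparum tested in vitro with a modified [3H]hypoxanthine incorporation assay. IC50 determined. Chloroquine and artesunate served as reference drugs in every experiment.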

CHO = experiment: Cytotoxicity against CHO cells; type: cell-based; settings: Cricetulus griseus
[6] = Stability of the compound assessed as Plasmodium falciparum NF54 esterase-mediated fusidic acid release at 0.5 uM up to 48 hrs by LC-MS/MS analysis; type: ADME; settings: plasmodium falciparum nf54, isolated protein

Row | Structure (SMILES) | Ratio IC50 (Plasmodium falciparum [1]) | Ratio IC50 (Plasmodium falciparum [2]) | selectivity ratio [3] | IC50 (Plasmodium falciparum [4]) | IC50 (Plasmodium falciparum [5]) | IC50 (CHO) | Stability [6]
1 | CC(=O)O[C@H]1C[C@@]2(C)[C@@H](C[C@@H](O)[C@H]3[C@@]4(C)CC[C@@H](O)[C@@H](C)[C@@H]4CC[C@@]32C)/C1=C(\CCC=C(C)C)C(=O)Oc1ccc2ccccc2c1 | 4 - 49 | 5 - 17 | > 48 | 3200 nM | 1700 nM | > 155 µM | 
2 | CC(=O)O[C@H]1C[C@@]2(C)[C@@H](C[C@@H](O)[C@H]3[C@@]4(C)CC[C@@H](O)[C@@H](C)[C@@H]4CC[C@@]32C)/C1=C(\CCC=C(C)C)C(=O)Oc1ccc(Cl)c(Cl)c1 | 4 - 49 | 5 - 17 | 26 | 3600 nM | 2200 nM | 95 µM | 
3 | CCCCCCCCCCCCCCNC(=O)/C(CCC=C(C)C)=C1\[C@@H](OC(C)=O)C[C@@]2(C)[C@H]1C[C@@H](O)[C@H]1[C@@]3(C)CC[C@@H](O)[C@@H](C)[C@@H]3CC[C@@]12C | 4 - 49 | 5 - 17 | > 10 | 13400 nM | 4000 nM | > 140 µM | 
4 | CCCCCCCCCCCCOC(=O)/C(CCC=C(C)C)=C1\[C@@H](OC(C)=O)C[C@@]2(C)[C@H]1C[C@@H](O)[C@H]1[C@@]3(C)CC[C@@H](O)[C@@H](C)[C@@H]3CC[C@@]12C |  |  |  | > 100000 nM | > 14600 nM | > 146 µM | 
5 | CC(=O)O[C@H]1C[C@@]2(C)[C@@H](C[C@@H](O)[C@H]3[C@@]4(C)CC[C@@H](O)[C@@H](C)[C@@H]4CC[C@@]32C)/C1=C(\CCC=C(C)C)C(=O)Oc1ccc(Br)cc1 | 20 - 28 | 12 - 14 | 45 | 2100 nM | 1600 nM | 95.3 µM | 
6 | CC(=O)O[C@H]1C[C@@]2(C)[C@@H](C[C@@H](O)[C@H]3[C@@]4(C)CC[C@@H](O)[C@@H](C)[C@@H]4CC[C@@]32C)/C1=C(\CCC=C(C)C)C(=O)Oc1ccc(F)cc1 | 20 - 28 | 12 - 14 | 27 | 2900 nM | 1400 nM | 79.4 µM | 
7 | CCOC(=O)/C(CCC=C(C)C)=C1\[C@@H](OC(C)=O)C[C@@]2(C)[C@H]1C[C@@H](O)[C@H]1[C@@]3(C)CC[C@@H](O)[C@@H](C)[C@@H]3CC[C@@]12C | 4 - 49 | 5 - 17 | 19 | 3400 nM | 2200 nM | 65.5 µM | Stable
8 | CC(=O)O[C@H]1C[C@@]2(C)[C@@H](C[C@@H](O)[C@H]3[C@@]4(C)CC[C@@H](O)[C@@H](C)[C@@H]4CC[C@@]32C)/C1=C(\CCC=C(C)C)C(=O)Oc1cc(C)ccc1C | 4 - 49 | 5 - 17 | 34 | 3000 nM | 1400 nM | 103 µM | 
9 | CC(=O)O[C@H]1C[C@@]2(C)[C@@H](C[C@@H](O)[C@H]3[C@@]4(C)CC[C@@H](O)[C@@H](C)[C@@H]4CC[C@@]32C)/C1=C(\CCC=C(C)C)C(=O)Oc1cccc(Cl)c1 | 4 - 49 | 5 - 17 | 63 | 1400 nM | 1200 nM | 87.7 µM | 
10 | CC(=O)O[C@H]1C[C@@]2(C)[C@@H](C[C@@H](O)[C@H]3[C@@]4(C)CC[C@@H](O)[C@@H](C)[C@@H]4CC[C@@]32C)/C1=C(\CCC=C(C)C)C(=O)Oc1ccc(Cl)cc1 | 20 - 28 | 12 - 14 | 31 | 2300 nM | 1400 nM | 71.6 µM | 
11 | COc1cccc(OC(=O)/C(CCC=C(C)C)=C2\[C@@H](OC(C)=O)C[C@@]3(C)[C@H]2C[C@@H](O)[C@H]2[C@@]4(C)CC[C@@H](O)[C@@H](C)[C@@H]4CC[C@@]23C)c1 | 4 - 49 | 5 - 17 | 48 | 1800 nM | 1300 nM | 86.4 µM | 
12 | CC(=O)O[C@H]1C[C@@]2(C)[C@@H](C[C@@H](O)[C@H]3[C@@]4(C)CC[C@@H](O)[C@@H](C)[C@@H]4CC[C@@]32C)/C1=C(\CCC=C(C)C)C(=O)Oc1ccc(Cl)cc1Cl | 4 - 49 | 5 - 17 | 28 | 3500 nM | 1700 nM | 99.7 µM | 
13 | CC(=O)O[C@H]1C[C@@]2(C)[C@@H](C[C@@H](O)[C@H]3[C@@]4(C)CC[C@@H](O)[C@@H](C)[C@@H]4CC[C@@]32C)/C1=C(\CCC=C(C)C)C(=O)Oc1ccc(C)cc1C | 4 - 49 | 5 - 17 | 41 | 2400 nM | 1400 nM | 98.9 µM | 
14 | CCCCCCCCCCCCCCOC(=O)/C(CCC=C(C)C)=C1\[C@@H](OC(C)=O)C[C@@]2(C)[C@H]1C[C@@H](O)[C@H]1[C@@]3(C)CC[C@@H](O)[C@@H](C)[C@@H]3CC[C@@]12C |  |  |  | > 100000 nM | > 14000 nM | > 140 µM | 
15 | CCCCCCCCCCCCCCCCNC(=O)/C(CCC=C(C)C)=C1\[C@@H](OC(C)=O)C[C@@]2(C)[C@H]1C[C@@H](O)[C@H]1[C@@]3(C)CC[C@@H](O)[C@@H](C)[C@@H]3CC[C@@]12C |  |  |  | > 100000 nM | > 13500 nM | > 135 µM | 
16 | CCCCCCCCOC(=O)/C(CCC=C(C)C)=C1\[C@@H](OC(C)=O)C[C@@]2(C)[C@H]1C[C@@H](O)[C@H]1[C@@]3(C)CC[C@@H](O)[C@@H](C)[C@@H]3CC[C@@]12C | 4 - 49 | 5 - 17 | 20 | 4600 nM | 1600 nM | 92.4 µM | 
17 | CC(=O)O[C@H]1C[C@@]2(C)[C@@H](C[C@@H](O)[C@H]3[C@@]4(C)CC[C@@H](O)[C@@H](C)[C@@H]4CC[C@@]32C)/C1=C(\CCC=C(C)C)C(=O)Oc1cccc(F)c1 | 4 - 49 | 5 - 17 | 34 | 2600 nM | 2000 nM | 89.4 µM | 
18 | CC(=O)O[C@H]1C[C@@]2(C)[C@@H](C[C@@H](O)[C@H]3[C@@]4(C)CC[C@@H](O)[C@@H](C)[C@@H]4CC[C@@]32C)/C1=C(\CCC=C(C)C)C(=O)Oc1cc(F)cc(F)c1 | 4 - 49 | 5 - 17 | 21 | 4700 nM |  | 96.7 µM | 
19 | CC(=O)O[C@H]1C[C@@]2(C)[C@@H](C[C@@H](O)[C@H]3[C@@]4(C)CC[C@@H](O)[C@@H](C)[C@@H]4CC[C@@]32C)/C1=C(\CCC=C(C)C)C(=O)Oc1ccccc1 | 20 - 28 | 12 - 14 | 41 | 2400 nM | 1400 nM | 99.4 µM | Stable
20 | CCCCCCCCCCCCNC(=O)/C(CCC=C(C)C)=C1\[C@@H](OC(C)=O)C[C@@]2(C)[C@H]1C[C@@H](O)[C@H]1[C@@]3(C)CC[C@@H](O)[C@@H](C)[C@@H]3CC[C@@]12C | 4 - 49 | 5 - 17 | > 122 | 1200 nM | 1500 nM | > 146 µM | 
21 | CC(=O)O[C@H]1C[C@@]2(C)[C@@H](C[C@@H](O)[C@H]3[C@@]4(C)CC[C@@H](O)[C@@H](C)[C@@H]4CC[C@@]32C)/C1=C(\CCC=C(C)C)C(=O)Oc1cccc(Br)c1 | 4 - 49 | 5 - 17 | 38 | 2600 nM | 1600 nM | 98.3 µM | 
22 | CC(=O)O[C@H]1C[C@@]2(C)[C@@H](C[C@@H](O)[C@H]3[C@@]4(C)CC[C@@H](O)[C@@H](C)[C@@H]4CC[C@@]32C)/C1=C(\CCC=C(C)C)C(=O)Oc1cc(Cl)cc(Cl)c1 | 4 - 49 | 5 - 17 | 41 | 2000 nM | 1100 nM | 81.9 µM | 
23 | CCCCOC(=O)/C(CCC=C(C)C)=C1\[C@@H](OC(C)=O)C[C@@]2(C)[C@H]1C[C@@H](O)[C@H]1[C@@]3(C)CC[C@@H](O)[C@@H](C)[C@@H]3CC[C@@]12C | 4 - 49 | 5 - 17 | 13 | 2900 nM | 1500 nM | 37.4 µM | 
24 | CCCCCCCCCCCCCCCCOC(=O)/C(CCC=C(C)C)=C1\[C@@H](OC(C)=O)C[C@@]2(C)[C@H]1C[C@@H](O)[C@H]1[C@@]3(C)CC[C@@H](O)[C@@H](C)[C@@H]3CC[C@@]12C |  |  |  | > 100000 nM | > 13500 nM | > 135 µM | 
25 | C[C@H]1[C@H](OC(=O)CCC(=O)O)O[C@@H]2O[C@@]3(C)CC[C@H]4[C@H](C)CC[C@@H]1[C@@]24OO3 [ARTESUNATE] |  |  |  | 9.3 nM | 2.6 nM |  | 
26 | CC[C@H]1CN2CCc3cc(OC)c(OC)cc3[C@@H]2C[C@@H]1C[C@H]1NCCc2cc(OC)c(OC)cc21 [EMETINE] |  |  |  |  |  | 0.178 µM | 
